How the values were obtained:
[1] = Cytotoxicity against human HepG2 cells supplemented with fresh medium containing compound every 3 days for 9 days measured post-last dose by MTT assay; format: cell-based
Outline: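 HepG2 cells were exposed to compound for 3 or 9 days and viability was read by MTT assay. CC50 is the concentration causing 50% cytotoxicity. Results are mean ± SD of three experiments.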

Hepatitis B virus [2] = test: Antiviral activity against Hepatitis B virus infected in human HepG2.2.15 cells assessed as inhibition of HBeAg secretion at 20 uM supplemented with fresh medium containing compound every 3 days for 6 days and measured on day 9 by ELISA relative to control; format: functional
Outline: (§1)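 HepG2.2.15 cells were exposed to compound for up to 9 days. The initial screen used 20 µM for 9 days, with lamivudine (20 µM) as positive control. Follow-up used 10, 20 or 40 µM sampled at days 3, 6 and 9. HBsAg and HBeAg were quantified in culture supernatant by ELISA and compared with a no-drug control. Results are mean ± SD of three experiments.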

Hepatitis B virus [3] = test: Antiviral activity against Hepatitis B virus infected in human HepG2.2.15 cells assessed as inhibition of HBsAg secretion at 20 uM supplemented with fresh medium containing compound every 3 days for 6 days and measured on day 9 by ELISA relative to control; format: functional; outline: as §1

| SMILES | CC50 at 216 h [1] [µM] | inhibition (INH) (Hepatitis B virus [2]) [%] | inhibition (INH) (Hepatitis B virus [3]) [%] |
| --- | --- | --- | --- |
| C[C@@]1(F)[C@H](O)[C@@H](CO)O[C@H]1n1nnc2c(NCc3ccccc3)ncnc21 | > 600 | 11.9 | 8.5 |
| CNc1ncnc2c1nnn2[C@@H]1O[C@H](CO)[C@@H](O)[C@@]1(C)F | > 600 | 24.4 | 20.1 |
| C[C@@]1(F)[C@H](O)[C@@H](CO)O[C@H]1n1nnc2c(N)ncnc21 | > 600 | 10 | 9.9 |
| C[C@@]1(F)[C@H](O)[C@@H](CO)O[C@H]1n1nnc2c(=O)[nH]cnc21 | > 600 | 7.4 | 8.5 |

From ChEMBL document CHEMBL4340532, “Design, synthesis, and biological evaluation of novel 2'-deoxy-2'-fluoro-2'-C-methyl 8-azanebularine derivatives as potent anti-HBV agents” (Bioorg Med Chem Lett, 2019)
